Reference: ChEMBL document CHEMBL4371064, “Erythrofordins D and E, two new cassaine-type diterpenes from Erythrophleum suaveolens” (2019)

How the values were obtained:
Format in all cases: functional
OVCAR-8 = test: Growth inhibition of human OVCAR8 cells incubated for 48 hrs by sulforhodamine B assay; conditions: OVCAR-8, 48 h
Procedure, shortened: (§1)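 Run in the NCI-60 human tumour cell line panel with dose-response testing. GI50 was determined for each cell line from its dose-response data.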

SF-295 = test: Growth inhibition of human SF295 cells incubated for 48 hrs by sulforhodamine B assay; conditions: SF-295, 48 h; procedure, shortened: as §1
MCF7 = test: Growth inhibition of human MCF7 cells incubated for 48 hrs by sulforhodamine B assay; conditions: MCF7, 48 h; procedure, shortened: as §1
NCI/ADR-RES = test: Growth inhibition of human NCI/ADR-RES cells incubated for 48 hrs by sulforhodamine B assay; procedure, shortened: as §1
UO-31 = test: Growth inhibition of human UO31 cells incubated for 48 hrs by sulforhodamine B assay; conditions: UO-31, 48 h
Procedure, shortened: (§2)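 Tested in the NCI 60-human-tumour-cell-line screen using the five-dose format. GI₅₀ was derived from each cell line's dose-response. TGI and LC₅₀ were derived from the same dose-response data.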

NCI-H522 = test: Growth inhibition of human NCI-H522 cells incubated for 48 hrs by sulforhodamine B assay; conditions: NCI-H522, 48 h; procedure, shortened: as §1
KM12 = test: Growth inhibition of human KM12 cells incubated for 48 hrs by sulforhodamine B assay; conditions: KM12, 48 h; procedure, shortened: as §1
HL-60(TB) = test: Growth inhibition of human HL-60(TB) cells incubated for 48 hrs by sulforhodamine B assay; conditions: HL-60, 48 h
Procedure, shortened: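 Run within the NCI-60 human tumour cell line panel as a dose-response screen. For each cell line the readouts are GI50, TGI and LC50. Per-line log values also feed a mean-graph analysis, in which the arithmetic mean of the log values across all lines is subtracted from each line's log value.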

MOLT-4 = test: Growth inhibition of human MOLT4 cells incubated for 48 hrs by sulforhodamine B assay; conditions: MOLT-4, 48 h; procedure, shortened: as §1
DU-145 = test: Growth inhibition of human DU145 cells incubated for 48 hrs by sulforhodamine B assay; conditions: DU-145, 48 h; procedure, shortened: as §1
NCI-H322M = test: Growth inhibition of human NCI-H322M cells incubated for 48 hrs by sulforhodamine B assay; procedure, shortened: as §1
PC-3 = test: Growth inhibition of human PC3 cells incubated for 48 hrs by sulforhodamine B assay; conditions: PC-3, 48 h; procedure, shortened: as §1
T47D = test: Growth inhibition of human T47D cells incubated for 48 hrs by sulforhodamine B assay; procedure, shortened: as §2
M14 = test: Growth inhibition of human M14 cells incubated for 48 hrs by sulforhodamine B assay; conditions: M14, 48 h; procedure, shortened: as §1
CAKI-1 = test: Growth inhibition of human Caki1 cells incubated for 48 hrs by sulforhodamine B assay; conditions: CAKI-1, 48 h; procedure, shortened: as §1
HCC 2998 = test: Growth inhibition of human HCC2998 cells incubated for 48 hrs by sulforhodamine B assay; conditions: HCC 2998, 48 h; procedure, shortened: as §1
NCI-H23 = test: Growth inhibition of human NCI-H23 cells incubated for 48 hrs by sulforhodamine B assay; conditions: NCI-H23, 48 h; procedure, shortened: as §1
RPMI-8226 = test: Growth inhibition of human RPMI8226 cells incubated for 48 hrs by sulforhodamine B assay; conditions: RPMI-8226, 48 h; procedure, shortened: as §1
OVCAR-5 = test: Growth inhibition of human OVCAR5 cells incubated for 48 hrs by sulforhodamine B assay; conditions: OVCAR-5, 48 h; procedure, shortened: as §1
SK-MEL-28 = test: Growth inhibition of human SK-MEL-28 cells incubated for 48 hrs by sulforhodamine B assay; conditions: SK-MEL-28, 48 h; procedure, shortened: as §1
A549 = test: Growth inhibition of human A549/ATCC cells incubated for 48 hrs by sulforhodamine B assay; conditions: A549, 48 h; procedure, shortened: as §1
U-251 = test: Growth inhibition of human U251 cells incubated for 48 hrs by sulforhodamine B assay; conditions: U-251, 48 h; procedure, shortened: as §2
K562 = test: Growth inhibition of human K562 cells incubated for 48 hrs by sulforhodamine B assay; conditions: K562, 48 h; procedure, shortened: as §1
RXF 393 = test: Growth inhibition of human RXF393 cells incubated for 48 hrs by sulforhodamine B assay; conditions: RXF 393, 48 h; procedure, shortened: as §1
NCI-H460 = test: Growth inhibition of human NCI-H460 cells incubated for 48 hrs by sulforhodamine B assay; conditions: NCI-H460, 48 h; procedure, shortened: as §1
HOP-62 = test: Growth inhibition of human HOP62 cells incubated for 48 hrs by sulforhodamine B assay; conditions: HOP-62, 48 h; procedure, shortened: as §1
SF-268 = test: Growth inhibition of human SF268 cells incubated for 48 hrs by sulforhodamine B assay; conditions: SF-268, 48 h; procedure, shortened: as §1
MDA-MB-435 = test: Growth inhibition of human MDA-MB-435 cells incubated for 48 hrs by sulforhodamine B assay; conditions: MDA-MB-435, 48 h; procedure, shortened: as §1
EKVX = test: Growth inhibition of human EKVX cells incubated for 48 hrs by sulforhodamine B assay; procedure, shortened: as §1
[1] = read-out: pLC50 (the source's name) (converted)

COC(=O)/C=C1\CC[C@H]2[C@@H](CC(=O)[C@H]3C(C)(C)[C@@H](O)CC[C@]23C)[C@H]1C showed a GI50 (OVCAR-8) of 1.38 µM, an LC50 (OVCAR-8) of over 34.7 µM and a TGI (OVCAR-8; read-out: pTGI (converted)) of 7.24 µM. It also gave a GI50 (SF-295) of 1.45 µM, an LC50 (SF-295) of over 34.7 µM and a TGI (SF-295; read-out: pTGI (converted)) of 7.59 µM. For the same molecule, the GI50 (MCF7) was 1.62 µM, the CC50 (MCF7; [1]) was over 34.7 µM and the TGI (MCF7; read-out: pTGI) was over 34.7 µM. It also gave a GI50 (NCI/ADR-RES) of 1.2 µM, a CC50 (NCI/ADR-RES; [1]) of over 34.7 µM and a TGI (NCI/ADR-RES; read-out: pTGI (converted)) of 6.61 µM. It also gave a GI50 (UO-31) of 1.05 µM, an LC50 (UO-31) of 16.2 µM and a TGI (UO-31; read-out: pTGI (converted)) of 5.01 µM. For the same molecule, the GI50 (NCI-H522) was 0.741 µM, the LC50 (NCI-H522) was 27.5 µM and the TGI (NCI-H522; read-out: pTGI (converted)) was 2.29 µM. The GI50 (KM12) was 11 µM, the LC50 (concentration killing 50% of cells) (KM12) was over 34.7 µM and the TGI (KM12; read-out: pTGI) was over 34.7 µM. The GI50 (HL-60(TB)) was 5.37 µM, the LC50 (HL-60(TB)) was over 34.7 µM and the TGI (HL-60(TB); read-out: pTGI (converted)) was 21.4 µM. It also gave a GI50 (MOLT-4) of 0.813 µM, an LC50 (MOLT-4) of over 34.7 µM and a TGI (MOLT-4; read-out: pTGI (converted)) of 2.14 µM. It also gave a GI50 (DU-145) of 0.776 µM, an LC50 (concentration killing 50% of cells) (DU-145) of 4.79 µM and a TGI (DU-145; read-out: pTGI (converted)) of 1.74 µM. For the same molecule, the GI50 (NCI-H322M) was 1.35 µM, the LC50 (NCI-H322M) was over 34.7 µM and the TGI (NCI-H322M; read-out: pTGI (converted)) was 9.55 µM. The GI50 (PC-3) was 3.16 µM, the CC50 (PC-3; [1]) was over 34.7 µM and the TGI (PC-3; read-out: pTGI (converted)) was 15.8 µM. For the same molecule, the GI50 (T47D) was 5.37 µM, the LC50 (T47D) was over 34.7 µM and the TGI (T47D; read-out: pTGI (converted)) was 21.9 µM. It also gave a GI50 (M14) of 10 µM, an LC50 (M14) of over 34.7 µM and a TGI (M14; read-out: pTGI (converted)) of over 34.7 µM. For the same molecule, the GI50 (CAKI-1) was 1.38 µM, the LC50 (CAKI-1) was over 34.7 µM and the TGI (CAKI-1; read-out: pTGI (converted)) was 6.76 µM. For the same molecule, the GI50 (HCC 2998) was 10.7 µM, the LC50 (HCC 2998) was over 34.7 µM and the TGI (HCC 2998; read-out: pTGI (converted)) was over 34.7 µM. The GI50 (NCI-H23) was 1.23 µM, the LC50 (NCI-H23) was over 34.7 µM and the TGI (NCI-H23; read-out: pTGI (converted)) was 7.76 µM. For the same molecule, the GI50 (RPMI-8226) was 8.91 µM, the LC50 (RPMI-8226) was over 34.7 µM and the TGI (RPMI-8226; read-out: pTGI (converted)) was over 34.7 µM. It also gave a GI50 (OVCAR-5) of 5.89 µM, an LC50 (OVCAR-5) of over 34.7 µM and a TGI (OVCAR-5; read-out: pTGI (converted)) of 17.4 µM. For the same molecule, the GI50 (SK-MEL-28) was 9.33 µM, the LC50 (SK-MEL-28) was over 34.7 µM and the TGI (SK-MEL-28; read-out: pTGI (converted)) was 33.1 µM. The GI50 (A549) was 0.603 µM, the LC50 (A549) was 2.09 µM and the TGI (A549; read-out: pTGI (converted)) was 1.12 µM. The GI50 (U-251) was 1.7 µM, the LC50 (U-251) was 19.5 µM and the TGI (U-251; read-out: pTGI (converted)) was 6.76 µM. For the same molecule, the GI50 (K562) was 5.13 µM, the LC50 (K562) was over 34.7 µM and the TGI (K562; read-out: pTGI (converted)) was 28.8 µM. For the same molecule, the GI50 (RXF 393) was 0.933 µM, the CC50 (RXF 393; [1]) was over 34.7 µM and the TGI (RXF 393; read-out: pTGI (converted)) was 3.31 µM. The GI50 (NCI-H460) was 0.776 µM, the LC50 (NCI-H460) was 5.13 µM and the TGI (NCI-H460; read-out: pTGI (converted)) was 1.74 µM. The GI50 (HOP-62) was 1.1 µM, the CC50 (HOP-62; [1]) was 15.1 µM and the TGI (HOP-62; read-out: pTGI (converted)) was 4.47 µM. It also gave a GI50 (SF-268) of 1.17 µM, an LC50 (SF-268) of 14.5 µM and a TGI (SF-268; read-out: pTGI (converted)) of 4.47 µM. The GI50 (MDA-MB-435) was 8.51 µM, the LC50 (MDA-MB-435) was over 34.7 µM and the TGI (MDA-MB-435; read-out: pTGI (converted)) was over 34.7 µM. For the same molecule, the GI50 (EKVX) was 0.871 µM, the LC50 (EKVX) was 11 µM and the TGI (EKVX; read-out: pTGI (converted)) was 2.69 µM.
